Experimental data published in ChEMBL document CHEMBL3244411, “A new warfarin metabolite: structure and function” (J Med Chem, 1978).
Activity calls are given as the source filed them. The calls are words filed in the database; no cut-off is given here.

How the values were obtained:
[1] = Activity at cytochrome P450 in rat liver microsomes treated with (S)-warfarin measured for 10 mins by LC-UV analysis; assay type: ADME
Outline: (§1)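 Male Wistar rat hepatic microsomes, 8.0 mg protein in 4.0 mL 0.01 M TES-0.002 M MgCl2, pH 7.4. Enantiopure warfarin sodium 1.0 mg (3.0 × 10^-6 mol) with an NADPH-generating system (NADP 1.25 μmol, glucose 6-phosphate 62.1 μmol). Preincubated 1.0 min at 37 °C, started with G6P dehydrogenase 5.0 units, stopped after 10 min by filtration. Metabolites separated and quantified by LC against external standards.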

[2] = Activity at cytochrome P450 in rat liver microsomes treated with (R)-warfarin measured for 10 mins by LC-UV analysis; assay type: ADME; outline: as §1
Salmonella typhimurium [3] = experiment: Mutagenicity in Salmonella typhimurium TA98 by Ames test in presence of liver microsomes; assay type: toxicity, organism-based; settings: salmonella enterica subsp. enterica serovar typhimurium
Salmonella typhimurium [4] = experiment: Mutagenicity in Salmonella typhimurium TA100 by Ames test in presence of liver microsomes; assay type: toxicity, organism-based; settings: salmonella enterica subsp. enterica serovar typhimurium
Salmonella typhimurium [5] = experiment: Mutagenicity in Salmonella typhimurium TA1535 by Ames test in presence of liver microsomes; assay type: toxicity, organism-based; settings: salmonella enterica subsp. enterica serovar typhimurium
Salmonella typhimurium [6] = experiment: Mutagenicity in Salmonella typhimurium TA1537 by Ames test in presence of liver microsomes; assay type: toxicity, organism-based; settings: salmonella enterica subsp. enterica serovar typhimurium
Liver microsome = experiment: Drug metabolism in rat liver microsomes by LC-UV analysis; assay type: ADME
[7] = Activity at cytochrome P450 in PCN-induced rat liver microsomes treated with (R)-warfarin at 0.15 mmol measured under acidic conditions by LC-UV analysis in presence of cumene hydroperoxide; assay type: ADME
Outline: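 Liver microsomes from PCN-induced rats (100 mg/kg/day ip in corn oil for 3 days), 200 mL at 2.0 mg protein/mL in TES–MgCl2, pH 7.4, with (R)-warfarin sodium 1.5 × 10^-4 mol. Preincubated 5 min at 37 °C with shaking, started with cumene hydroperoxide 1.6 × 10^-4 mol, given a second equal addition at 10 min, stopped at 30 min on ice. Product isolated by preparative C18 LC.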

[8] = Activity at cytochrome P450 in rat liver microsomes treated with (S)-warfarin at 3 umol measured under acidic conditions by LC-UV analysis in presence of NADPH; assay type: ADME
Outline: (§2)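 Male Wistar rat liver microsomes, uninduced or phenobarbital-induced (100 mg/kg/day ip in saline for 3 days, harvested 24 h after the last dose). Per 4.0 mL of 0.01 M TES–0.002 M MgCl2, pH 7.4: (R)- or (S)-warfarin sodium 3.0 × 10^-6 mol, NADP 1.25 µmol, glucose 6-phosphate 62.1 µmol, 8.0 mg protein. Preincubated 1.0 min at 37 °C, started with yeast G6P dehydrogenase (5.0 units), stopped by filtration after 10 min. Products quantified by LC against external standards.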

[9] = Activity at cytochrome P450 in phenobarbital-induced rat liver microsomes treated with (S)-warfarin at 3 umol measured under acidic conditions by LC-UV analysis in presence of NADPH; assay type: ADME; outline: as §2
Rattus norvegicus [10] = experiment: Anticoagulant activity in rat plasma at 100 mg/kg, ip measured after 12 hrs by one-stage clotting assay; assay type: functional, organism-based; design: dose 100 mg/kg
Outline: (§3)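 Six rats per group given 100 mg/kg ip, as sodium salt in saline or as free acid in corn oil. At 12 h, rats were anesthetized and blood drawn from the posterior vena cava into 3.8% trisodium citrate; plasma was taken at 2000g for 10 min. Clotting measured by one-stage fibrometer assay, and individual factors by a published method. Controls received vehicle or racemic warfarin sodium at 10 mg/kg ip.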

Rattus norvegicus [11] = experiment: Antagonism of extrinsic coagulation factor-2 synthesis in rat plasma at 100 mg/kg, ip measured after 12 hrs; assay type: functional, organism-based; design: dose 100 mg/kg; outline: as §3
Rattus norvegicus [12] = experiment: Antagonism of extrinsic coagulation factor-7 synthesis in rat plasma at 100 mg/kg, ip measured after 12 hrs; assay type: functional, organism-based; design: dose 100 mg/kg; outline: as §3
Rattus norvegicus [13] = experiment: Antagonism of extrinsic coagulation factor-10 synthesis in rat plasma at 100 mg/kg, ip measured after 12 hrs; assay type: functional, organism-based; design: dose 100 mg/kg; outline: as §3
Rattus norvegicus [14] = experiment: Antagonism of intrinsic coagulation factor-8 synthesis in rat plasma at 100 mg/kg, ip measured after 12 hrs; assay type: functional, organism-based; design: dose 100 mg/kg; outline: as §3
Rattus norvegicus [15] = experiment: Antagonism of intrinsic coagulation factor-9 synthesis in rat plasma at 100 mg/kg, ip measured after 12 hrs; assay type: functional, organism-based; design: dose 100 mg/kg; outline: as §3
Rattus norvegicus [16] = experiment: Effect on fibrinogen level in rat plasma at 100 mg/kg, ip measured after 24 hrs; assay type: functional, organism-based; design: dose 100 mg/kg
Rattus norvegicus [17] = experiment: Toxicity in ip dosed rat; assay type: organism-based; settings: in vivo
Salmonella typhimurium [18] = experiment: Mutagenicity in Salmonella typhimurium TA98 by Ames test; assay type: toxicity, organism-based; settings: salmonella enterica subsp. enterica serovar typhimurium
Salmonella typhimurium [19] = experiment: Mutagenicity in Salmonella typhimurium TA100 by Ames test; assay type: toxicity, organism-based; settings: salmonella enterica subsp. enterica serovar typhimurium
Salmonella typhimurium [20] = experiment: Mutagenicity in Salmonella typhimurium TA1535 by Ames test; assay type: toxicity, organism-based; settings: salmonella enterica subsp. enterica serovar typhimurium
Salmonella typhimurium [21] = experiment: Mutagenicity in Salmonella typhimurium TA1537 by Ames test; assay type: toxicity, organism-based; settings: salmonella enterica subsp. enterica serovar typhimurium
[22] = Activity at cytochrome P450 in PCN-induced rat liver microsomes treated with (R)-warfarin at 0.15 mmol measured under basic conditions by LC-UV analysis in presence of cumene hydroperoxide; assay type: ADME
Outline: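 PCN-induced rat liver microsomes (PCN 100 mg/kg/day ip in corn oil for 3 days; killed 24 h after last dose): 200 mL of microsomes at 2.0 mg protein/mL in TES-MgCl2 buffer pH 7.4, with (R)-warfarin sodium 1.5 × 10^-4 mol. Shaken 5 min at 37 °C, then started with cumene hydroperoxide 1.6 × 10^-4 mol, re-added at 10 min, stopped at 30 min on ice. Product collected by preparative C18 LC.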

[23] = Activity at cytochrome P450 in rat liver microsomes treated with (S)-warfarin at 3 umol measured under basic conditions by LC-UV analysis in presence of NADPH; assay type: ADME; outline: as §1
[24] = Activity at cytochrome P450 in phenobarbital-induced rat liver microsomes treated with (S)-warfarin at 3 umol measured under basic conditions by LC-UV analysis in presence of NADPH; assay type: ADME
Outline: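 Phenobarbital induction: 100 mg/kg/day ip in saline for 3 days, microsomes isolated 24 h after the last dose. Incubation in 4.0 mL 0.01 M TES-0.002 M MgCl2, pH 7.4, with warfarin sodium 1.0 mg (3.0 × 10^-6 mol), NADP 1.25 μmol, glucose 6-phosphate 62.1 μmol and 8.0 mg microsomal protein. Preincubated 1.0 min at 37 °C, started with G6P dehydrogenase 5.0 units, stopped after 10 min by filtration. Metabolites quantified by LC against external standards.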

[25] = Activity at cytochrome P450 in rat liver microsomes treated with (S)-warfarin measured after 10 mins by LC-UV analysis; assay type: ADME; outline: as §1
[26] = Activity at cytochrome P450 in rat liver microsomes treated with (R)-warfarin measured after 10 mins by LC-UV analysis; assay type: ADME; outline: as §1

SMILES: CC(=O)CC(c1ccccc1)c1c(O)c2ccccc2oc1=O (centres undefined) [WARFARIN]
- Drug metabolism [1]: metabolite_detected
- Drug metabolism [2]: metabolite_detected
- Activity (Salmonella typhimurium [3]): Non-toxic
- Activity (Salmonella typhimurium [4]): Non-toxic
- Activity (Salmonella typhimurium [5]): Non-toxic
- Activity (Salmonella typhimurium [6]): Non-toxic
- Drug metabolism (Liver microsome): metabolite_notdetected
- Drug metabolism [7]: metabolite_detected
- Drug metabolism [8]: metabolite_detected
- Drug metabolism [9]: metabolite_detected
- Activity (Rattus norvegicus [10]): inactive
- inhibition (Rattus norvegicus [11]): inactive
- inhibition (Rattus norvegicus [12]): inactive
- inhibition (Rattus norvegicus [13]): inactive
- inhibition (Rattus norvegicus [14]): inactive
- inhibition (Rattus norvegicus [15]): inactive
- Activity (Rattus norvegicus [16]): inactive
- Activity (Rattus norvegicus [17]): Non-toxic
- Activity (Salmonella typhimurium [18]): Non-toxic
- Activity (Salmonella typhimurium [19]): Non-toxic
- Activity (Salmonella typhimurium [20]): Non-toxic
- Activity (Salmonella typhimurium [21]): Non-toxic

SMILES: CC(=O)/C=C(\c1ccccc1)c1c(O)oc2ccccc2c1=O
- Drug metabolism [22]: metabolite_detected
- Drug metabolism [23]: metabolite_detected
- Drug metabolism [24]: metabolite_detected

SMILES: CC(=O)CC(c1ccc(O)cc1)c1c(O)oc2ccccc2c1=O (centres undefined)
- Drug metabolism [25]: metabolite_detected
- Drug metabolism [26]: metabolite_detected
- Drug metabolism [1]: metabolite_detected
- Drug metabolism [2]: metabolite_detected
